# p47phox inh: p47phox/p22phox peptide binding inhibitors, primary screen, biochemical, uHTS, NADPH oxidase regulatory subunit | 220,000 compounds, 0.53% hits | Neutrophil cytosol factor 1 (Homo sapiens), P14598 | fluorescence polarization, 2 h | inhibition, % at 24.7 µM;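 further: 0% = p47phox with labelled peptide and 100% = labelled peptide alone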
# EBV gp42 inh: Epstein-Barr virus gp42 inhibitors, primary screen, biochemical, uHTS, fluorescence polarization | Glycoprotein 42 (Epstein-Barr virus (strain AG876)), Q1HVG2 | Fluorescence polarization binding assay, mP read-out | inhibition, % (tested at 21.74 µM) | 220,000 compounds, 0.42% hits | AID 1085, 2008; in the data active means inhibition above about 50%
# Target sequence (Q1HVG2 whole entry, looked up): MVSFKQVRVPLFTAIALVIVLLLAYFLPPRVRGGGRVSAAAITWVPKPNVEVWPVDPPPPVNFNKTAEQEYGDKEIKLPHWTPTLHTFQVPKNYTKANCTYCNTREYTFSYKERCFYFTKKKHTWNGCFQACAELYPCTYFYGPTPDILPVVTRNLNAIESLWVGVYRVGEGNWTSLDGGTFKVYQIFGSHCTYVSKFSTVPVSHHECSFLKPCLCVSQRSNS
# WT yeast gro inh: growth inhibition of WT strain, primary screen, mitochondrial fusion inhibitor project, WT and mutant strains, chemical genetic; mitochondrial fusion phenotypic screen; inhibition, % at 10 µM; 190,000 compounds, 2.1% hits; AID 1362, 2008; in the data active means inhibition above about 58%; tested in S. cerevisiae
# eIF4E 4G PPI: eIF4E–eIF4G protein interaction inhibitors, primary screen, biochemical, uHTS, TR-FRET, eIF4GI fragment; AID 782, 2007; TR-FRET eIF4E-eIF4GI(517-606) binding, 2 h; Eukaryotic translation initiation factor 4E (Mus musculus) + Eukaryotic translation …; inhibition, % at 21.7 µM; 220,000 compounds, 0.37% hits;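 further: 0% = full FRET control wells and 100% = background wells lacking eIF4GI fragment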
# 14-3-3 Bad inh: inhibitors of 14-3-3 zeta/Bad binding, primary screen, biochemical, TR-FRET, bovine 14-3-3 zeta | TR-FRET 14-3-3zeta/Dy647-pBad peptide displacement, 1 h | inhibition, % at 21.7 µM | 220,000 compounds, 0.71% hits | AID 781, 2007;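 active means inhibition above about 70%, limit read from the data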;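 further: 0% = full 14-3-3 plus peptide FRET controls and 100% = background without 14-3-3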
# RBBP9 inhibitor: human RBBP9 inhibitors, primary screen, biochemical, fluorescence polarization, FP-Rh probe, HTS. 220,000 compounds, 0.2% hits. recombinant RBBP9. inhibition, % at 7.94 µM. Serine hydrolase RBBP9 (Homo sapiens), O75884;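 active means inhibition above the campaign mean of all tested compounds plus 3 SD, cut at about 14% in these data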;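 further: plate controls were DMSO wells with RBBP9 for no effect and wells lacking RBBP9 protein for full effect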
# Target sequence (O75884 whole entry, looked up): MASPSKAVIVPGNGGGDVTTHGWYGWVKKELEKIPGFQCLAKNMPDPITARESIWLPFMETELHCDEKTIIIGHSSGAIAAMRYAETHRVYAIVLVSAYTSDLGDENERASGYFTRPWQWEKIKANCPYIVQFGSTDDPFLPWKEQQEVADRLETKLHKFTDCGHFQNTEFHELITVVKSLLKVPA
#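 Test system – recombinant human RBBP9 · Input – RBBP9 2.5 µM in dispensing solution, pre-mixing · Medium – Tris buffer pH 8.0, NaCl, Pluronic · Schedule – preincubation 30 min plus labeling 45 min at 25 °C · Measured by – fluorescence polarization · Measure – % inhibition · Controls – DMSO and no-protein wells · Replicates – one well per compound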
# * hit, by the source's call; x = no result given. Most compounds without a hit are left out; they make up all but 3.7% or so of the library.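 How the source made its calls, unless noted: active means inhibition above about 30% (limit read from the data); inactive means the rest.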
SMILES,p47phox inh,EBV gp42 inh,WT yeast gro inh,eIF4E 4G PPI,14-3-3 Bad inh,RBBP9 inhibitor
CC(=O)CCc1oc2c([N+](=O)[O-])cccc2c1-c1ccc(C)o1,-14,3,69*,0,1,-5
NNC(=O)c1csc(Cc2c(Cl)sc3ccc(Cl)cc23)n1,0,-3,x,5,-6,-9
O=C(CN1CCN(c2ccccn2)CC1)Nc1ccc(Cl)c(C(F)(F)F)c1,0,-4,-7,-8,0,0
CCCSc1cc(N2CCN(C)CC2)nc(-c2ccc(OC)cc2)n1,-27,-14,95*,4,20,-2
Cc1nc(-c2ccccc2)cn(O)c1=O,0,-15,-12,1,72*,-5
O=C(O)c1cccnc1SCc1cccc(Cl)c1,-11,-1,-11,-2,-13,-2
Clc1ccc2nc(-c3ccccn3)c(Nc3ccc4c(c3)OCO4)n2c1,-3,1,73*,4,0,-9
Cc1nc(C)c(C(=O)Nc2ccccc2-c2ccccc2)o1,-3,1,-14,-2,12,-6
O=C(O)C1CCCCC1C(=O)NCCc1ccncc1 (stereo not drawn),-12,-3,6,-1,72*,-8
C=CCN(CC=C)c1nc2ccccc2nc1C(C#N)C(=O)OCCOC (stereo not drawn),-13,8,59*,-6,1,-4
CC1(C)CCCN(C(=O)c2coc(=O)c(Br)c2)C1,-64,52*,-11,25,43,-8
CCC(C)c1ccccc1NC(=O)COC(=O)c1ccc2[nH]c3c(c2c1)CCCC3 (stereo not drawn),-17,-15,62*,15,-12,-11
COC(=O)C1CSc2[nH]c(=O)sc2C1c1ccc(OC)c(OC)c1 (stereo not drawn),20,-2,77*,-2,-3,0
Nc1nc(Nc2cccc(F)c2)nc2ccccc12,-30,-1,42,-2,21,1
COC(=O)Cc1cn(-c2ncc(C(F)(F)F)cc2Cl)c2ccccc12,-3,15,84*,-9,12,1
CCn1c(C)c(C(C)=O)c(N2CCN(C(=O)c3ccco3)CC2)nc1=S,1,-16,-6,71*,43,-8
O=C(CSc1nnc(-c2ccco2)o1)c1ccc(O)cc1O,-132,-2,-1,0,2,-2
N/C(=N/OC(=O)c1ccc(Cl)cc1)c1ncc([N+](=O)[O-])s1,3,-17,x,4,12,-4
O=c1cc2oc3cc(O)c(O)cc3c(-c3ccccc3O)c-2cc1O,-298,150*,x,28,48,13
Cc1ccc(NCc2n[nH]c(=S)n2Cc2ccccc2)cc1Cl,25,3,67*,-1,-15,-1
Cc1cc(C(F)(F)F)nn1Cc1n[nH]c(=S)n1-c1ccc(Cl)cc1,31*,24,7,7,27,1
CC1CN(C(=O)N(C)C)CCN1C(=O)N(C)C (stereo not drawn),-11,-16,66*,2,-5,-11
O=C(Cn1cnc2c(nnn2Cc2ccc(F)cc2)c1=O)Nc1ccccc1,-8,-5,x,1,-2,-5
Cc1ccc2ncnc(Oc3ncccc3NC(=O)C(C)(C)C)c2c1,-7,-8,x,1,0,-1
Cc1cccc(NCc2nc3ccccc3n2Cc2ccccc2)c1,-7,-3,75*,-20,-7,14
C[C@H](NC(=O)NCc1ccc(F)cc1)C(=O)O,-6,-4,-8,0,9,-8
N#CCSc1nc2c(cc1C#N)CCCCCC2,-2,-5,-2,-1,-3,-3
Cn1nc(-c2ccccc2)c(N2CCCCC2)cc1=O,-10,-13,16,1,-10,4
CC1(C)OC(=O)C(=CNc2cccc(O)c2)C(=O)O1,-2,0,-1,5,-9,-3
Cc1ccc(-c2nc3cccnc3s2)cc1NS(=O)(=O)c1ccc2c(c1)OCCO2,-55,-4,49,-2,-4,-13
